Results as given in ChEMBL document CHEMBL5385953, “Antiviral Rotenoids and Isoflavones Isolated from Millettia oblata ssp. teitensis” (J Nat Prod, 2024).
Activity calls are given as the source filed them. No cut-off for these calls is given here.

Key:
HEp-2 [1] = assay: Cytotoxicity against human HEp-2 cells measured after 3 days by CellTiter 96 aqueous one solution assay (Rvb >100 microM); type: functional; details: HEp-2, 72 h, time 3 day
HEp-2 [2] = assay: Cytostatic activity against human HEp-2 cells assessed as poor cell proliferation at 100 uM measured after 3 days by CellTiter 96 aqueous one solution assay; type: functional, cell-based; details: time 3.0 day
Procedure, shortened: (§1)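 Compound-treated HEp-2 cells (grown in DMEM with 8% fetal calf serum and 292 μg/mL L-glutamine) were examined by microscopy alongside the tetrazolium viability assay. Cytostatic effects were scored as poor cell proliferation, altered cell shape or poor cell staining.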

HEp-2 [3] = assay: Cytostatic activity against human HEp-2 cells assessed as poor cell staining at 20 uM measured after 3 days by CellTiter 96 aqueous one solution assay; type: functional, cell-based; details: time 3.0 day; procedure, shortened: as §1
[4] = Selectivity index, ratio of CC50 for human HEp-2 cells to IC50 for Human respiratory syncytial virus infected in human HEp-2 cells; type: toxicity, cell-based; details: read-out: Ratio CC50/IC50
HEp-2 [5] = assay: Cytostatic activity against human HEp-2 cells assessed as poor cell staining at 4.0 uM measured after 3 days by CellTiter 96 aqueous one solution assay; type: functional, cell-based; details: time 3.0 day
HEp-2 [6] = assay: Cytostatic activity against human HEp-2 cells assessed as poor cell staining at 100 uM measured after 3 days by CellTiter 96 aqueous one solution assay; type: functional, cell-based; details: time 3.0 day
HEp-2 [7] = assay: Cytostatic activity against human HEp-2 cells assessed as poor cell staining at 4.0 to 100 uM measured after 3 days by CellTiter 96 aqueous one solution assay; type: functional, cell-based; details: dose 4-100 µM, time 3.0 day
HEp-2 [8] = assay: Cytostatic activity against human HEp-2 cells assessed as poor cell staining at 0.8 to 4.0 uM measured after 3 days by CellTiter 96 aqueous one solution assay; type: functional, cell-based; details: dose 0.8-4 µM, time 3.0 day; procedure, shortened: as §1

Row | Structure (SMILES) | CC50 (HEp-2 [1]) [µM] | other results
1 | COc1ccc2c(c1)O[C@@H]1COc3cc4c(cc3[C@@H]1C2=O)OCO4 | > 100 | 
2 | NC(=O)c1ncn([C@@H]2O[C@H](CO)[C@@H](O)[C@H]2O)n1 [RIBAVIRIN] | > 100 | Activity (HEp-2 [2]): Active
3 | COc1ccc2c(c1)O[C@@H]1COc3cc(OC)c(OC)cc3[C@]1(O)C2=O |  | Activity (HEp-2 [3]): Active
4 | COc1cc2c(cc1OC)[C@@H]1C(=O)c3ccc4c(c3O[C@@H]1CO2)C=CC(C)(C)O4 [DEGUELIN] |  | selectivity ratio [4]: 61.6; Activity (HEp-2 [5]): Active
5 | COc1ccc2c(c1)O[C@@H]1COc3c(cc(OC)c4c3OCO4)[C@@H]1C2=O | > 100 | 
6 | COc1ccc2c(c1)O[C@@H]1COc3cc4c(cc3[C@]1(O)C2=O)OCO4 |  | Activity (HEp-2 [3]): Active
7 | COc1cc2c(cc1OC)C(=O)[C@@]1(O)c3cc4c(cc3OC[C@H]1O2)OCO4 | > 100 | 
8 | COc1cc2c(cc1-c1coc3c4c(c(OC)cc3c1=O)OC(C)(C)C=C4)OCO2 [ICHTHYNONE] | 91 | Activity (HEp-2 [3]): Active
9 | COc1c(O[C@@H]2O[C@H](CO[C@H]3O[C@H](C)[C@@H](O)[C@H](O)[C@@H]3O)[C@@H](O[C@@H]3O[C@H](CO[C@H]4O[C@H](C)[C@@H](O)[C@H](O)[C@@H]4O)[C@@H](O)[C@H](O)[C@H]3O)[C@H](O)[C@H]2O)cc2c(=O)c(-c3ccc4c(c3)OCO4)coc2c1OC | > 100 | 
10 | CC(C)=CCOc1ccc(-c2coc3c4c(cc(O)c3c2=O)OC(C)(C)C=C4)cc1 | > 100 | Activity (HEp-2 [6]): Active
11 | CC(C)=CCOc1ccc(-c2coc3c4c(ccc3c2=O)OC(C)(C)C=C4)cc1 | > 100 | selectivity ratio [4]: > 47.6; Activity (HEp-2 [7]): Active
12 | COc1cc2c(cc1OC)[C@]1(O)C(=O)c3ccc4c(c3O[C@@H]1CO2)C=CC(C)(C)O4 |  | Activity (HEp-2 [8]): Active
13 | CC1(C)C=Cc2c(ccc3c(=O)c(-c4ccc5c(c4)OCO5)coc23)O1 | > 100 | 
14 | COc1ccc2c(=O)c(-c3cc4c(cc3OC)OCO4)coc2c1 |  | Activity (HEp-2 [3]): Active
15 | COc1cc2c(cc1-c1coc3cc(O)ccc3c1=O)OCO2 [CUNEATIN] | > 100 | 
16 | COc1ccc2c(=O)c(-c3cc(OC)c4c(c3OC)OCO4)coc2c1 | > 100 | 
